Laboratory results published in ChEMBL document CHEMBL4266041, “Hydroxybiphenylamide GroEL/ES Inhibitors Are Potent Antibacterials against Planktonic and Biofilm Forms of Staphylococcus aureus” (J Med Chem, 2018).

How the values were obtained:
Pseudomonas aeruginosa = experiment: Antibacterial activity against Pseudomonas aeruginosa ATCC 10145 after 24 hrs by bacterial proliferation assay; format: functional, organism-based; settings: ATCC 10145, 24 h
Summary of the method: (§1)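 Bacterial growth inhibition in liquid culture. The highest concentration tested was 100 µM. The mean was back-calculated from the average log value. Values above the top concentration were set 0.1 log unit higher.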

HEK293 = experiment: Cytotoxicity against HEK293 cells assessed as reduction in cell viability after 48 hrs by Alamar Blue reporter assay; settings: human, hek293, 48 h
E. coli GroEL/ES [1] = target: T1, E. coli GroEL/ES (Escherichia coli, UniProt P0A6F5); experiment: Inhibition of Escherichia coli GroEL expressed in Escherichia coli DH5alpha/Escherichia coli GroES expressed in Escherichia coli BL21 (DE3) assessed as reduction in GroEL/GroES-mediated denatured MDH refolding after 20 to 40 mins by spectrometric analysis
Summary of the method: (§2)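 Uses E. coli GroEL/ES with a denatured MDH or rhodanese reporter. GroEL first forms a binary complex with the denatured reporter. Refolding is started by adding ATP and GroES, then reporter enzyme activity is read. DMSO is the negative control. IC50 values from replicate curves are log-averaged after ROUT outlier screening.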

[2] = Cytotoxicity against human THLE3 cells assessed as reduction in cell viability after 48 hrs by Alamar Blue reporter assay; settings: 48 h
[3] = Inhibition of refolded MDH (unknown origin) preincubated with Escherichia coli GroEL/GroES for 45 mins in absence of compound followed by compound addition and measured for 20 to 35 mins by spectrometric analysis
E. coli GroEL/ES [4] = target: T1, E. coli GroEL/ES; experiment: Inhibition of Escherichia coli GroEL expressed in Escherichia coli DH5alpha/Escherichia coli GroES expressed in Escherichia coli BL21 (DE3) assessed as reduction in GroEL/GroES-mediated denatured rhodanese refolding after 45 mins by spectrometric analysis; summary of the method: as §2
[5] = target: T2, Thiosulfate sulfurtransferase (Homo sapiens, UniProt Q16762); experiment: Inhibition of refolded rhodanese (unknown origin) preincubated with Escherichia coli GroEL/GroES for 60 mins in absence of compound followed by compound addition by spectrometric analysis
T2 sequence (Q16762 whole entry): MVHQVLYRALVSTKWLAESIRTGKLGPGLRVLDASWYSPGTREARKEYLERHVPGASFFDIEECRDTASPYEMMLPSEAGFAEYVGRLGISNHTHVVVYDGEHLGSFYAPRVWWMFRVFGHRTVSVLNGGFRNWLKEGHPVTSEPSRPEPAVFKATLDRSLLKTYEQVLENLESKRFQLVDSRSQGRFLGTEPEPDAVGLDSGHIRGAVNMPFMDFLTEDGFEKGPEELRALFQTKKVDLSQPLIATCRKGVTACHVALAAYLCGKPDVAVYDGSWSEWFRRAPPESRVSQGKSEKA

Enterococcus faecium = experiment: Antibacterial activity against Enterococcus faecium ATCC 19434 after 24 hrs by bacterial proliferation assay; format: functional, organism-based; settings: ATCC 19434, 24 h
Staphylococcus aureus [6] = experiment: Antibacterial activity against methicillin-resistant Staphylococcus aureus ATCC BAA-44 after 6 to 8 hrs by bacterial proliferation assay; format: functional, organism-based
Acinetobacter baumannii = experiment: Antibacterial activity against Acinetobacter baumannii ATCC 19606 after 24 hrs by bacterial proliferation assay; format: functional, organism-based; settings: ATCC 19606 = CIP 70.34 = JCM 6841, 24 h; summary of the method: as §1
Enterobacter cloacae = experiment: Antibacterial activity against Enterobacter cloacae subsp. cloacae ATCC 13047 after 24 hrs by bacterial proliferation assay; format: functional, organism-based; settings: subsp. cloacae ATCC 13047, 24 h; summary of the method: as §1
HSP60/HSP10 = HSP60/HSP10 (Homo sapiens, UniProt P10809); experiment: Inhibition of human N-terminal octa-His-tagged HSP60 expressed in Escherichia coli Rosetta(DE3) pLysS/human HSP10 expressed in Escherichia coli Rosetta(DE3) assessed as reduction in HSP60/HSP10-mediated denatured MDH refolding after 40 to 60 mins by spectrometric analysis
Summary of the method: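 Human HSP60/10 refolding of denatured MDH, run the same way as the GroEL/ES-dMDH assay. A binary complex of chaperonin and denatured MDH is formed, and refolding is started with ATP and HSP10. MDH activity is the read-out. DMSO is the negative control. IC50 values from replicate curves are log-averaged after ROUT outlier screening.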

Staphylococcus aureus [7] = experiment: Antibacterial activity against Staphylococcus aureus ATCC 25923 after 6 to 8 hrs by bacterial proliferation assay; format: functional, organism-based
Klebsiella pneumoniae = experiment: Antibacterial activity against Klebsiella pneumoniae ATCC 13883 after 6 to 8 hrs by bacterial proliferation assay; format: functional, organism-based; summary of the method: as §1
[8] = Staphylococcus aureus, ATCC BAA-44

HSP60/HSP10, sequence (P10809 whole entry): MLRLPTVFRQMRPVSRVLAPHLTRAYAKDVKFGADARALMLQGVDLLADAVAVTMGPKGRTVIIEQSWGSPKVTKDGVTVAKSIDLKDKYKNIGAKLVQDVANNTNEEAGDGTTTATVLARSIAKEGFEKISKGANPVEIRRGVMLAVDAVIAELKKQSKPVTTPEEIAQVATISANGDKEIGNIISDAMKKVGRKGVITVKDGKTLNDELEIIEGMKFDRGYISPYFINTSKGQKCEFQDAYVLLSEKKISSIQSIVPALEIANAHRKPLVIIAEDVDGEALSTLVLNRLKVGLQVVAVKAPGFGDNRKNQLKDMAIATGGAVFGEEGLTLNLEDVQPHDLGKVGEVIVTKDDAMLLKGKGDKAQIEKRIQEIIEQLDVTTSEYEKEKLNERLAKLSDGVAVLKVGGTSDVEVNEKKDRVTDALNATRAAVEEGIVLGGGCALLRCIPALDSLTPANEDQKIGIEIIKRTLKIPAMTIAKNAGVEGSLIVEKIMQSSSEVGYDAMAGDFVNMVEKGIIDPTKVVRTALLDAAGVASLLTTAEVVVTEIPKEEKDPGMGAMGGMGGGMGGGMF
HSP60/HSP10, sequence (P61604 whole entry, further chain): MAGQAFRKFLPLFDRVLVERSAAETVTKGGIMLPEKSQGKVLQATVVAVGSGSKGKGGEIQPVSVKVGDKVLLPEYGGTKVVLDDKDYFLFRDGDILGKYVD
T1 sequence (P0A6F5 whole entry, looked up): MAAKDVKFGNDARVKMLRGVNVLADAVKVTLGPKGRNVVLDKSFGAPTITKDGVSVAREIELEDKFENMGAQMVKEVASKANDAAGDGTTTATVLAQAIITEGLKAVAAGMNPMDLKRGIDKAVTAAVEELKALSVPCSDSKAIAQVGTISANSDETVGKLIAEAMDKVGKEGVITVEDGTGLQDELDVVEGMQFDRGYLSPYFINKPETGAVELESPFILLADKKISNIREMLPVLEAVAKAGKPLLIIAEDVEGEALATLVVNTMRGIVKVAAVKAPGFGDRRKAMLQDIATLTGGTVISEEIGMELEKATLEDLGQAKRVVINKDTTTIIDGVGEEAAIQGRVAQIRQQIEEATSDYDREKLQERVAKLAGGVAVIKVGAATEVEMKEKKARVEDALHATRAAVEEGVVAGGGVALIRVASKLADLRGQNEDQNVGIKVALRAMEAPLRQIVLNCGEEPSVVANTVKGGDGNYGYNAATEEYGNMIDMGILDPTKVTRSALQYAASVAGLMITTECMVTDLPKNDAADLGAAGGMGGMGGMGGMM

| SMILES | EC50 (Pseudomonas aeruginosa) [µM] | CC50 (HEK293) [µM] | IC50 (E. coli GroEL/ES [1]) [µM] | CC50 [2] [µM] | IC50 [3] [µM] | IC50 (E. coli GroEL/ES [4]) [µM] | IC50 [5] [µM] | EC50 (Enterococcus faecium) [µM] | EC50 (Staphylococcus aureus [6]; [8]) [µM] | EC50 (Acinetobacter baumannii) [µM] | EC50 (Enterobacter cloacae) [µM] | IC50 (HSP60/HSP10) [µM] | EC50 (Staphylococcus aureus [7]) [µM] | EC50 (Klebsiella pneumoniae) [µM] | EC50 (Staphylococcus aureus [6]) [µM] |
| --- | --- | --- | --- | --- | --- | --- | --- | --- | --- | --- | --- | --- | --- | --- | --- |
| COc1c(Br)cc(Br)cc1C(=O)Nc1ccc(Sc2nc3ccccc3s2)cc1 | > 100 | > 100 | > 100 | > 100 | > 63 | > 100 | > 100 | > 100 | > 100 | > 100 | > 100 | > 100 | > 100 | > 100 | – |
| COc1c(Br)cccc1C(=O)Nc1cccc(Cl)c1 | > 100 | > 100 | > 100 | > 100 | > 63 | > 100 | > 100 | > 100 | > 100 | > 100 | > 100 | > 100 | > 100 | > 100 | – |
| COc1ccc(Br)cc1C(=O)Nc1cccc(Cl)c1 | > 100 | > 100 | > 100 | 94 | > 63 | > 100 | > 100 | > 100 | > 100 | > 100 | > 100 | > 100 | > 100 | > 100 | – |
| O=C(Nc1cccc(Cl)c1)c1cc(Br)cc(Br)c1 | > 100 | 53 | > 100 | 45 | > 63 | > 100 | > 100 | > 100 | 12 | > 100 | > 100 | > 100 | 14 | > 100 | – |
| COc1c(Br)cc(Br)cc1C(=O)Nc1cccc(Cl)c1 | > 100 | > 100 | > 100 | > 100 | > 63 | > 100 | > 100 | > 100 | > 100 | > 100 | > 100 | > 100 | 46 | > 100 | – |
| O=C(Nc1ccc(Sc2nc3ccccc3s2)cc1)c1cccc(Br)c1 | > 100 | 74 | > 100 | 82 | > 63 | > 100 | > 100 | > 100 | > 100 | > 100 | > 100 | > 100 | > 100 | > 100 | – |
| O=C(Nc1ccccc1)c1cc(Br)ccc1O | > 100 | 35 | > 100 | 16 | > 63 | > 100 | > 100 | > 100 | 4.1 | > 100 | > 100 | > 100 | 2.8 | 78 | – |
| COc1ccccc1C(=O)Nc1ccccc1 | > 100 | > 100 | > 100 | > 100 | > 63 | > 100 | > 100 | > 100 | > 100 | > 100 | > 100 | > 100 | > 100 | > 100 | – |
| O=C(Nc1ccc(Oc2ccc(Cl)cc2)c(Cl)c1)c1cc(I)cc(I)c1O [RAFOXANIDE] | > 100 | > 100 | 4.3 | 24 | 25 | 2.2 | > 100 | 0.99 | – | 31 | 40 | 2.8 | 0.32 | > 100 | 0.34 |
| O=C(Nc1ccccc1)c1cc(Br)cc(Br)c1 | > 100 | > 100 | > 100 | > 100 | > 63 | > 100 | > 100 | > 100 | > 100 | > 100 | > 100 | > 100 | > 100 | > 100 | – |
| CO[C@H]1/C=C/O[C@@]2(C)Oc3c(C)c(O)c4c(O)c(c(/C=N/N5CCN(C)CC5)c(O)c4c3C2=O)NC(=O)/C(C)=C\C=C\[C@H](C)[C@H](O)[C@@H](C)[C@@H](O)[C@@H](C)[C@H](OC(C)=O)[C@@H]1C [RIFAMPIN] | 7.8 | – | > 100 | – | > 63 | > 100 | > 100 | 0.13 | 0.23 | 1.3 | 8.8 | > 100 | < 0.05 | 11 | – |
| O=C(Nc1ccc(Sc2nc3ccccc3s2)c(Cl)c1)c1ccccc1O | > 100 | – | 42 | 34 | > 63 | 63 | > 100 | 64 | 0.45 | > 100 | > 100 | > 100 | 0.31 | > 100 | – |
| O=C(Nc1ccc(Sc2nc3ccccc3s2)c(Cl)c1)c1ccccc1 | > 100 | 90 | > 100 | 82 | > 63 | > 100 | > 100 | > 100 | > 100 | > 100 | > 100 | > 100 | 43 | > 100 | – |
| O=C(Nc1ccc(Sc2nc3ccccc3s2)cc1)c1ccccc1 | > 100 | > 100 | > 100 | > 100 | > 63 | > 100 | > 100 | > 100 | > 100 | > 100 | > 100 | > 100 | > 100 | > 100 | – |
| COc1c(Br)cc(Br)cc1C(=O)Nc1ccccc1 | > 100 | > 100 | > 100 | > 100 | > 63 | > 100 | > 100 | > 100 | > 100 | > 100 | > 100 | > 100 | > 100 | > 100 | – |
| COc1ccccc1C(=O)Nc1ccc(Sc2nc3ccccc3s2)cc1 | > 100 | > 100 | > 100 | > 100 | > 63 | > 100 | > 100 | > 100 | > 100 | > 100 | > 100 | > 100 | > 100 | > 100 | – |
| COc1c(Br)cccc1C(=O)Nc1ccc(Sc2nc3ccccc3s2)cc1 | > 100 | > 100 | > 100 | > 100 | > 63 | > 100 | > 100 | > 100 | > 100 | > 100 | > 100 | > 100 | > 100 | > 100 | – |
| O=C(Nc1ccc(Sc2nc3ccccc3s2)cc1)c1cccc(Br)c1O | > 100 | 71 | 33 | 36 | > 63 | 14 | > 100 | 11 | 1.1 | 12 | > 100 | – | 0.76 | > 100 | – |
